What was measured:
[1] = target: Aldo-keto reductase family 1 member A1 (Rattus norvegicus, UniProt P51635); experiment: Inhibition of rat kidney ALR1 using […] as substrate preincubated for 4 mins at 37 degC followed by substrate addition and measured after 4 mins in presence of NADPH; format: tissue-based
Procedure, shortened: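 Rat kidney enzyme extract with 0.12 mM NADPH, 0.1 M sodium phosphate pH 7.2 and inhibitor in DMSO, preincubated 4 min at 37 °C; reaction started with sodium D-[…] (20 mM stock) and monitored 4 min. Corrected for nonenzymatic NADPH oxidation. Tested 100 µM to 10 nM, three replicates per concentration; IC50 from linear log(dose)–response fit (r² > 0.95).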

[2] = target: Aldo-keto reductase family 1 member B1 (Rattus norvegicus, UniProt P07943); experiment: Inhibition of rat lens ALR2 using D,L-glyceraldehyde as substrate preincubated for 5 mins at 30 degC followed by substrate addition and measured after 4 mins in presence of NADPH; format: tissue-based
[3] = Antioxidant activity assessed as DPPH radical scavenging activity at 5 uM relative to control; format: functional
Procedure, shortened: (§1)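 DPPH (0.025 mg/mL stock in methanol, 1 mL) mixed with 1.9 mL methanol and 100 µL methanolic compound or Trolox, giving final 100, 10, 5 and 1 µM. Absorbance at 517 nm read after reaching steady state; scavenging % = (1 − (A sample − A blank)/A control)×100, blank being compound in methanol, control DPPH in methanol. Triplicate.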

[4] = system: Brain; experiment: Antioxidant activity in rat brain homogenate assessed as inhibition of FeCl3/ascorbic acid-induced lipid peroxidation by measuring MDA level at 100 uM after 30 mins by thiobarbituric acid based spectrophotometric method relative to control; format: functional, tissue-based
Procedure, shortened: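 Fresh rat brain homogenized 25% in ice-cold saline, spun 3000 rpm 10 min; supernatant incubated with compound (100 µM), […] at 37 °C for 30 min. MDA measured by TBA kit: boiled 95 °C 40 min, iced, centrifuged, read at 532 nm. Methanol used as control vehicle. Triplicate.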

[5] = species: Rattus norvegicus; experiment: Selectivity index, ratio of IC50 for rat kidney ALR1 to IC50 for rat lens ALR2
[6] = Antioxidant activity assessed as DPPH radical scavenging activity at 100 uM relative to control; format: functional; procedure, shortened: as §1
[7] = Antioxidant activity assessed as superoxide anion radical scavenging activity incubated for 40 mins by spectrophotometric method; format: functional
Procedure, shortened: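 Incubation at 37 °C for 40 min, then 2 mL chromogenic reagent added; after 10 min standing, absorbance read at 550 nm. Activity (U/µmol) = (A control − A sample)/(A control − A blank) ×150 ÷ sample concentration (µM); control ascorbic acid 150 mg/L, blank distilled water. Triplicate.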

[8] = Antioxidant activity assessed as DPPH radical scavenging activity at 1 uM relative to control; format: functional; procedure, shortened: as §1
[9] = Antioxidant activity assessed as DPPH radical scavenging activity at 10 uM relative to control; format: functional; procedure, shortened: as §1

Aldo-keto reductase family 1 member A1, sequence (P51635 whole entry, looked up): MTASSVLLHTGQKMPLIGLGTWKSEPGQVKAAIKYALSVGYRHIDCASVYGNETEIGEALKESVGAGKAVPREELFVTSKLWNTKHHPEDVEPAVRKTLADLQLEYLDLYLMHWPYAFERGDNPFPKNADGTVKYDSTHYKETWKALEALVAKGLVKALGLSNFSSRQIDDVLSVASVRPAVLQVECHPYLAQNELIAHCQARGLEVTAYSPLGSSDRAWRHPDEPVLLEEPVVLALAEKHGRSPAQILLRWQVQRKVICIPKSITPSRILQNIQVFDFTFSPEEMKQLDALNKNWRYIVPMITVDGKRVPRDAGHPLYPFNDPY

SMILES | IC50 [1] [nM] | IC50 [2] [nM] | Ratio IC50 [5] | inhibition [3] [%] | inhibition [4] [%] | inhibition [6] [%] | Activity [7] [U/µM] | inhibition [8] [%] | inhibition [9] [%]
CC(/C=C1\SC(=S)N(CC(=O)O)C1=O)=C\c1ccccc1 | 1200 |  |  |  |  |  |  |  | 
O=C(O)CN1CC(=O)Oc2ccccc21 | 13700 | 1930 | 7.1 | 23.1 | 72.2 | 92.8 | 0.73 | 7.17 | 65.6
O=C(O)CN1CC(=O)Oc2c(/C=C/c3ccc(C(F)(F)F)cc3)cccc21 | 3270 | 138 | 23.7 | 44.3 |  | 91.3 |  | 9.92 | 89.2
O=Cc1ccc(-c2cccc3c2OC(=O)CN3CC(=O)O)cc1 |  | 1050 |  |  |  |  |  |  | 
COc1cc(/C=C/c2cccc3c2OC(=O)CN3CC(=O)O)ccc1O | 4500 | 188 | 24 | 57.8 | 80.7 | 93.1 | 1.02 | 18.2 | 85
COc1ccc(-c2cccc3c2OC(=O)CN3CC(=O)O)cc1 |  | 774 |  |  |  |  |  |  | 
Cc1c(C)c2c(c(C)c1O)CCC(C)(C(=O)O)O2 (stereo not drawn) |  |  |  | 47.8 | 75.5 | 94.6 | 1.13 | 10.2 | 82.6

Second part, led by results:

IC50 [1] [nM] | IC50 [2] [nM] | Ratio IC50 [5] | SMILES | inhibition [3] [%] | inhibition [4] [%] | inhibition [6] [%] | Activity [7] [U/µM] | inhibition [8] [%] | inhibition [9] [%]
 | 281 |  | O=C(O)CN1CC(=O)Oc2c(/C=C/c3ccc(-c4ccccc4)cc3)cccc21 |  |  |  |  |  | 
 | 220 |  | Cc1ccc(/C=C/c2cccc3c2OC(=O)CN3CC(=O)O)cc1 |  |  |  |  |  | 
4990 | 82 | 60.6 | O=C(O)CN1CC(=O)Oc2c(/C=C/c3ccc(O)cc3)cccc21 | 57.4 | 81.7 | 93.2 | 1.07 | 14.7 | 87.5
 | 262 |  | O=C(O)CN1CC(=O)Oc2c(/C=C/c3ccc([N+](=O)[O-])cc3)cccc21 |  |  |  |  |  | 
 | 3340 |  | O=C(O)CN1CC(=O)Oc2c(-c3ccccc3)cccc21 | 13.2 |  | 91.3 |  | 6.12 | 36.5
2810 | 308 | 9.11 | O=C(O)CN1CC(=O)Oc2c(/C=C/c3ccccc3)cccc21 | 43.6 | 75.8 | 86.5 | 0.81 | 12 | 84.2
669 | 170 | 3.93 | CC(C)(C)c1ccc(/C=C/c2cccc3c2OC(=O)CN3CC(=O)O)cc1 |  |  |  |  |  | 
 | 208 |  | COc1ccc(/C=C/c2cccc3c2OC(=O)CN3CC(=O)O)cc1 |  |  |  |  |  | 
4280 | 167 | 25.7 | O=C(O)CN1CC(=O)Oc2c(/C=C/c3ccc(F)cc3)cccc21 | 57.1 | 74.8 | 92.6 | 0.79 | 12.6 | 90

Reference: ChEMBL document CHEMBL4665880, “Dihydrobenzoxazinone derivatives as aldose reductase inhibitors with antioxidant activity” (Bioorg Med Chem, 2020)
